Reference: ChEMBL document CHEMBL5356993, “Novel pyrazolo[3,4-d]pyrimidine derivatives: design, synthesis, anticancer evaluation, VEGFR-2 inhibition, and antiangiogenic activity” (RSC Med Chem, 2023)

System: HT-29
Test: Antiproliferative activity against human HT-29 cells assessed as cell growth inhibition at 10 uM incubated for 48 hrs by SRB assay relative to control
Assay type: functional
Conditions: read-out: GI
Method in brief: (§1)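 Cells plated in 96-well plates at […] cells/well and preincubated 24 h at 37 °C, 5% CO2. Time-zero plates were TCA-fixed. Compound was diluted in medium with 50 µg/mL gentamicin and cells exposed for 48 h. Adherent cells fixed with 10% final TCA; suspension cells with 16% final TCA. Plates stained with 0.4% SRB in 1% acetic acid, dye solubilized in 10 mM Trizma, absorbance read at 515 nm. Percent growth calculated against time-zero and control.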

**Q.** `CC(=O)Nc1ccc(-n2c(C)nc3c(cnn3-c3ccccc3)c2=O)cc1` was tested. Which inhibition of growth at 10 µM did it give?
**A.** < 15%

System: NCI-H322M
Test: Antiproliferative activity against human NCI-H322M cells assessed as cell growth inhibition at 10 uM incubated for 48 hrs by SRB assay relative to control
Assay type: functional
Conditions: read-out: GI

**Q.** For `CC(=O)Nc1ccc(-n2c(C)nc3c(cnn3-c3ccccc3)c2=O)cc1`, which inhibition of growth at 10 µM is on record?
**A.** < 15%

System: MOLT-4
Test: Antiproliferative activity against human MOLT-4 cells assessed as cell growth inhibition at 10 uM incubated for 48 hrs by SRB assay relative to control
Assay type: functional
Conditions: read-out: GI

**Q.** For `CC(=O)Nc1ccc(-n2c(C)nc3c(cnn3-c3ccccc3)c2=O)cc1`, which inhibition of growth at 10 µM is on record?
**A.** 43.6%

System: HOP-92
Test: Antiproliferative activity against human HOP-92 cells assessed as cell growth inhibition at 10 uM incubated for 48 hrs by SRB assay relative to control
Assay type: functional
Conditions: read-out: GI
Method in brief: as §1

**Q.** Which inhibition of growth at 10 µM does the source give for `CC(=O)Nc1ccc(-n2c(C)nc3c(cnn3-c3ccccc3)c2=O)cc1` here?
**A.** 17%

System: PC-3
Test: Antiproliferative activity against human PC-3 cells assessed as cell growth inhibition at 10 uM incubated for 48 hrs by SRB assay relative to control
Assay type: functional
Conditions: read-out: GI

**Q.** For `CC(=O)Nc1ccc(-n2c(C)nc3c(cnn3-c3ccccc3)c2=O)cc1`, which inhibition of growth at 10 µM is on record?
**A.** 30.3%

System: KM12
Test: Antiproliferative activity against human KM12 cells assessed as cell growth inhibition at 10 uM incubated for 48 hrs by SRB assay relative to control
Assay type: functional
Conditions: read-out: GI
Method in brief: as §1

**Q.** `CC(=O)Nc1ccc(-n2c(C)nc3c(cnn3-c3ccccc3)c2=O)cc1` was tested. Which inhibition of growth at 10 µM did it give?
**A.** < 15%

System: OVCAR-5
Test: Antiproliferative activity against human OVCAR-5 cells assessed as cell growth inhibition at 10 uM incubated for 48 hrs by SRB assay relative to control
Assay type: functional
Conditions: read-out: GI
Method in brief: as §1

**Q.** With `CC(=O)Nc1ccc(-n2c(C)nc3c(cnn3-c3ccccc3)c2=O)cc1` as the compound, how does the inhibition of growth at 10 µM read?
**A.** < 15%

System: COLO 205
Test: Antiproliferative activity against human COLO 205 cells assessed as cell growth inhibition at 10 uM incubated for 48 hrs by SRB assay relative to control
Assay type: functional
Conditions: read-out: GI

**Q.** With `CC(=O)Nc1ccc(-n2c(C)nc3c(cnn3-c3ccccc3)c2=O)cc1` as the compound, how does the inhibition of growth at 10 µM read?
**A.** < 15%

System: SNB-19
Test: Antiproliferative activity against human SNB-19 cells assessed as cell growth inhibition at 10 uM incubated for 48 hrs by SRB assay relative to control
Assay type: functional
Conditions: read-out: GI
Method in brief: (§2)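 Cells pre-incubated 24 h at 37°C, 5% CO2, then exposed to compound (DMSO stock diluted in medium with 50 µg/mL gentamicin) for 48 h. Adherent cells fixed with cold TCA (final 10%, 60 min, 4°C); suspension cells fixed with 16% TCA final. Stained with 0.4% SRB in 1% acetic acid for 10 min, dye solubilized in 10 mM Trizma base, absorbance read at 515 nm. Growth calculated against time-zero and untreated control plates.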

**Q.** Which inhibition of growth at 10 µM does the source give for `CC(=O)Nc1ccc(-n2c(C)nc3c(cnn3-c3ccccc3)c2=O)cc1` here?
**A.** 16.4%

System: OVCAR-8
Test: Antiproliferative activity against human OVCAR-8 cells assessed as cell growth inhibition at 10 uM incubated for 48 hrs by SRB assay relative to control
Assay type: functional
Conditions: read-out: GI

**Q.** Which inhibition of growth at 10 µM does the source give for `CC(=O)Nc1ccc(-n2c(C)nc3c(cnn3-c3ccccc3)c2=O)cc1` here?
**A.** 20%

System: SNB-75
Test: Antiproliferative activity against human SNB-75 cells assessed as cell growth inhibition at 10 uM incubated for 48 hrs by SRB assay relative to control
Assay type: functional
Conditions: read-out: GI
Method in brief: as §2

**Q.** `CC(=O)Nc1ccc(-n2c(C)nc3c(cnn3-c3ccccc3)c2=O)cc1` was tested. Which inhibition of growth at 10 µM did it give?
**A.** < 15%

System: RPMI-8226
Test: Antiproliferative activity against human RPMI-8226 cells assessed as cell growth inhibition at 10 uM incubated for 48 hrs by SRB assay relative to control
Assay type: functional
Conditions: read-out: GI

**Q.** With `CC(=O)Nc1ccc(-n2c(C)nc3c(cnn3-c3ccccc3)c2=O)cc1` as the compound, how does the inhibition of growth at 10 µM read?
**A.** 47.5%

System: MCF7
Test: Antiproliferative activity against human MCF7 cells assessed as cell growth inhibition at 10 uM incubated for 48 hrs by SRB assay relative to control
Assay type: functional
Conditions: read-out: GI

**Q.** For `CC(=O)Nc1ccc(-n2c(C)nc3c(cnn3-c3ccccc3)c2=O)cc1`, which inhibition of growth at 10 µM is on record?
**A.** 44.4%

System: NCI/ADR-RES
Test: Antiproliferative activity against human NCI-ADR-RES cells assessed as cell growth inhibition at 10 uM incubated for 48 hrs by SRB assay relative to control
Assay type: functional
Conditions: read-out: GI

**Q.** For `CC(=O)Nc1ccc(-n2c(C)nc3c(cnn3-c3ccccc3)c2=O)cc1`, which inhibition of growth at 10 µM is on record?
**A.** < 15%

System: NCI-H226
Test: Antiproliferative activity against human NCI-H226 cells assessed as cell growth inhibition at 10 uM incubated for 48 hrs by SRB assay relative to control
Assay type: functional
Conditions: read-out: GI
Method in brief: as §1

**Q.** `CC(=O)Nc1ccc(-n2c(C)nc3c(cnn3-c3ccccc3)c2=O)cc1` was tested. Which inhibition of growth at 10 µM did it give?
**A.** 33.5%

System: DU-145
Test: Antiproliferative activity against human DU-145 cells assessed as cell growth inhibition at 10 uM incubated for 48 hrs by SRB assay relative to control
Assay type: functional
Conditions: read-out: GI

**Q.** `CC(=O)Nc1ccc(-n2c(C)nc3c(cnn3-c3ccccc3)c2=O)cc1` was tested. Which inhibition of growth at 10 µM did it give?
**A.** 17.8%

System: SF-268
Test: Antiproliferative activity against human SF-268 cells assessed as cell growth inhibition at 10 uM incubated for 48 hrs by SRB assay relative to control
Assay type: functional
Conditions: read-out: GI

**Q.** `CC(=O)Nc1ccc(-n2c(C)nc3c(cnn3-c3ccccc3)c2=O)cc1` was tested. Which inhibition of growth at 10 µM did it give?
**A.** < 15%

System: SF-295
Test: Antiproliferative activity against human SF-295 cells assessed as cell growth inhibition at 10 uM incubated for 48 hrs by SRB assay relative to control
Assay type: functional
Conditions: read-out: GI
Method in brief: as §1

**Q.** With `CC(=O)Nc1ccc(-n2c(C)nc3c(cnn3-c3ccccc3)c2=O)cc1` as the compound, how does the inhibition of growth at 10 µM read?
**A.** 36.5%

System: A549
Test: Antiproliferative activity against human A549 cells assessed as cell growth inhibition at 10 uM incubated for 48 hrs by SRB assay relative to control
Assay type: functional
Conditions: read-out: GI

**Q.** For `CC(=O)Nc1ccc(-n2c(C)nc3c(cnn3-c3ccccc3)c2=O)cc1`, which inhibition of growth at 10 µM is on record?
**A.** < 15%

System: SK-MEL-28
Test: Antiproliferative activity against human SK-MEL-28 cells assessed as cell growth inhibition at 10 uM incubated for 48 hrs by SRB assay relative to control
Assay type: functional
Conditions: read-out: GI
Method in brief: as §1

**Q.** Which inhibition of growth at 10 µM does the source give for `CC(=O)Nc1ccc(-n2c(C)nc3c(cnn3-c3ccccc3)c2=O)cc1` here?
**A.** < 15%

System: MDA-MB-468
Test: Antiproliferative activity against human MDA-MB-468 cells assessed as cell growth inhibition at 10 uM incubated for 48 hrs by SRB assay relative to control
Assay type: functional
Conditions: read-out: GI

**Q.** With `CC(=O)Nc1ccc(-n2c(C)nc3c(cnn3-c3ccccc3)c2=O)cc1` as the compound, how does the inhibition of growth at 10 µM read?
**A.** < 15%

System: CAKI-1
Test: Antiproliferative activity against human CAKI-1 cells assessed as cell growth inhibition at 10 uM incubated for 48 hrs by SRB assay relative to control
Assay type: functional
Conditions: read-out: GI

**Q.** Which inhibition of growth at 10 µM does the source give for `CC(=O)Nc1ccc(-n2c(C)nc3c(cnn3-c3ccccc3)c2=O)cc1` here?
**A.** 31.1%

System: BT-549
Test: Antiproliferative activity against human BT-549 cells assessed as cell growth inhibition at 10 uM incubated for 48 hrs by SRB assay relative to control
Assay type: functional
Conditions: read-out: GI

**Q.** For `CC(=O)Nc1ccc(-n2c(C)nc3c(cnn3-c3ccccc3)c2=O)cc1`, which inhibition of growth at 10 µM is on record?
**A.** 48%

System: ACHN
Test: Antiproliferative activity against human ACHN cells assessed as cell growth inhibition at 10 uM incubated for 48 hrs by SRB assay relative to control
Assay type: functional
Conditions: read-out: GI

**Q.** `CC(=O)Nc1ccc(-n2c(C)nc3c(cnn3-c3ccccc3)c2=O)cc1` was tested. Which inhibition of growth at 10 µM did it give?
**A.** 29.8%

System: IGROV-1
Test: Antiproliferative activity against human IGROV-1 cells assessed as cell growth inhibition at 10 uM incubated for 48 hrs by SRB assay relative to control
Assay type: functional
Conditions: read-out: GI

**Q.** Which inhibition of growth at 10 µM does the source give for `CC(=O)Nc1ccc(-n2c(C)nc3c(cnn3-c3ccccc3)c2=O)cc1` here?
**A.** < 15%

System: SK-MEL-2
Test: Antiproliferative activity against human SK-MEL-2 cells assessed as cell growth inhibition at 10 uM incubated for 48 hrs by SRB assay relative to control
Assay type: functional
Conditions: read-out: GI
Method in brief: as §1

**Q.** For `CC(=O)Nc1ccc(-n2c(C)nc3c(cnn3-c3ccccc3)c2=O)cc1`, which inhibition of growth at 10 µM is on record?
**A.** 24.3%

System: Malme-3M
Test: Antiproliferative activity against human Malme-3M cells assessed as cell growth inhibition at 10 uM incubated for 48 hrs by SRB assay relative to control
Assay type: functional
Conditions: read-out: GI

**Q.** For `CC(=O)Nc1ccc(-n2c(C)nc3c(cnn3-c3ccccc3)c2=O)cc1`, which inhibition of growth at 10 µM is on record?
**A.** 22.3%

System: U-251
Test: Antiproliferative activity against human U-251 cells assessed as cell growth inhibition at 10 uM incubated for 48 hrs by SRB assay relative to control
Assay type: functional
Conditions: read-out: GI
Method in brief: as §2

**Q.** With `CC(=O)Nc1ccc(-n2c(C)nc3c(cnn3-c3ccccc3)c2=O)cc1` as the compound, how does the inhibition of growth at 10 µM read?
**A.** < 15%

System: Hs-578T
Test: Antiproliferative activity against human Hs-578T cells assessed as cell growth inhibition at 10 uM incubated for 48 hrs by SRB assay relative to control
Assay type: functional
Conditions: read-out: GI
Method in brief: as §1

**Q.** For `CC(=O)Nc1ccc(-n2c(C)nc3c(cnn3-c3ccccc3)c2=O)cc1`, which inhibition of growth at 10 µM is on record?
**A.** < 15%

System: RXF 393
Test: Antiproliferative activity against human RXF 393 cells assessed as cell growth inhibition at 10 uM incubated for 48 hrs by SRB assay relative to control
Assay type: functional
Conditions: read-out: GI
Method in brief: as §1

**Q.** How did the inhibition of growth at 10 µM turn out when `CC(=O)Nc1ccc(-n2c(C)nc3c(cnn3-c3ccccc3)c2=O)cc1` was run?
**A.** < 15%

System: OVCAR-3
Test: Antiproliferative activity against human OVCAR-3 cells assessed as cell growth inhibition at 10 uM incubated for 48 hrs by SRB assay relative to control
Assay type: functional
Conditions: read-out: GI
Method in brief: as §1

**Q.** Which inhibition of growth at 10 µM does the source give for `CC(=O)Nc1ccc(-n2c(C)nc3c(cnn3-c3ccccc3)c2=O)cc1` here?
**A.** < 15%

System: SN12C
Test: Antiproliferative activity against human SN12C cells assessed as cell growth inhibition at 10 uM incubated for 48 hrs by SRB assay relative to control
Assay type: functional
Conditions: read-out: GI

**Q.** For `CC(=O)Nc1ccc(-n2c(C)nc3c(cnn3-c3ccccc3)c2=O)cc1`, which inhibition of growth at 10 µM is on record?
**A.** 26.1%

System: SK-OV-3
Test: Antiproliferative activity against human SK-OV-3 cells assessed as cell growth inhibition at 10 uM incubated for 48 hrs by SRB assay relative to control
Assay type: functional
Conditions: read-out: GI
Method in brief: as §1

**Q.** `CC(=O)Nc1ccc(-n2c(C)nc3c(cnn3-c3ccccc3)c2=O)cc1` was tested. Which inhibition of growth at 10 µM did it give?
**A.** < 15%

System: UACC-257
Test: Antiproliferative activity against human UACC-257 cells assessed as cell growth inhibition at 10 uM incubated for 48 hrs by SRB assay relative to control
Assay type: functional
Conditions: read-out: GI
Method in brief: as §2

**Q.** How did the inhibition of growth at 10 µM turn out when `CC(=O)Nc1ccc(-n2c(C)nc3c(cnn3-c3ccccc3)c2=O)cc1` was run?
**A.** 41.7%
